ChEMBL document CHEMBL4308921, “Structure-Activity Relationships of Central Nervous System Penetration by Fatty Acid Amide Hydrolase (FAAH)-Targeted Thyromimetic Prodrugs” (ACS Med Chem Lett, 2019)

Columns and labels:
[1] = molecular target: T1, Fatty-acid amide hydrolase 1 (Homo sapiens, UniProt O00519); assay: Prodrug activation in COS7 cells overexpressing human FAAH assessed as FAAH-mediated sobetirome formation by measuring compound hydrolysis rate at 100 uM by LC-MS/MS analysis; assay type: cell-based
T1 sequence (O00519 whole entry): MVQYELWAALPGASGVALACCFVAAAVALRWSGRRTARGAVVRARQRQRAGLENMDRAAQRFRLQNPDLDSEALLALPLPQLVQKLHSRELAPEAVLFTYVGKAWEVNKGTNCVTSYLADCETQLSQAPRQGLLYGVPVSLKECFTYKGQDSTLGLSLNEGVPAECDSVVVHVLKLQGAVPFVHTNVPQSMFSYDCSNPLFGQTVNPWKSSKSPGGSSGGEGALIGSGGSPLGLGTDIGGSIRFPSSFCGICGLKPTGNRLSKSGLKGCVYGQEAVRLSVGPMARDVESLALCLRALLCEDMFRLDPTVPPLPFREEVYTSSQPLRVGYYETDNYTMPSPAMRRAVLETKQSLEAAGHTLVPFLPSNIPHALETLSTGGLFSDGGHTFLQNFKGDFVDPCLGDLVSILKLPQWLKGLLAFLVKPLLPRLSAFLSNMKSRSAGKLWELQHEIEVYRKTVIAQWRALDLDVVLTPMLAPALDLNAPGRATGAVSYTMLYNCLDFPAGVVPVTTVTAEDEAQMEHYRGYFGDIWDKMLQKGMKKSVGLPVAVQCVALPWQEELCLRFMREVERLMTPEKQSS
Method in brief: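 Hydrolysis kinetics were measured in homogenate of COS-7 cells overexpressing human FAAH, with prodrug substrate at 100 µM. Rate is given as nmol mg-1 min-1, mean ± SEM, n = 3.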

[2] = Brain to serum permeability coefficient, Kp of the compound in C57BL/6 mouse assessed as sobetirome level at 3.05 umol/kg, ip after 1 hr by LC-MS/MS analysis; assay type: ADME, organism-based
[3] = Prodrug activation in C57BL/6 mouse serum assessed as FAAH-mediated sobetirome formation at 3.05 umol/kg, ip after 1 hr by LC-MS/MS analysis; assay type: organism-based; conditions: in vivo
[4] = Prodrug activation in C57BL/6 mouse brain assessed as FAAH-mediated sobetirome formation at 3.05 umol/kg, ip after 1 hr by LC-MS/MS analysis; assay type: organism-based; conditions: in vivo

Row | Structure (SMILES) | Drug metabolism [1] | Kp [2] | Drug uptake [3] | Drug uptake [4]
1 | Cc1cc(OCC(=O)Nc2ccccc2O)cc(C)c1Cc1ccc(O)c(C(C)C)c1 | 1.4 nmol/mg/min | 0.04 | 174.7 ng/g | 7.4 ng/g
2 | Cc1cc(OCC(=O)NCc2ccccc2)cc(C)c1Cc1ccc(O)c(C(C)C)c1 | 1.7 nmol/mg/min | 0.95 | 15.2 ng/g | 15.7 ng/g
3 | Cc1cc(OCC(=O)Nc2cccc(F)c2)cc(C)c1Cc1ccc(O)c(C(C)C)c1 | 2.1 nmol/mg/min | 0.04 | 383.8 ng/g | 15.4 ng/g
4 | Cc1cc(OCC(=O)NC2COC2)cc(C)c1Cc1ccc(O)c(C(C)C)c1 | 3.7 nmol/mg/min | 0.75 | 110.6 ng/g | 79.2 ng/g
5 | Cc1cc(OCC(=O)NCC(F)F)cc(C)c1Cc1ccc(O)c(C(C)C)c1 | 3.4 nmol/mg/min | 1.04 | 128.8 ng/g | 125.4 ng/g
6 | Cc1cc(OCC(=O)NCCS(=O)(=O)[O-])cc(C)c1Cc1ccc(O)c(C(C)C)c1.[Na+] | 8.9 nmol/mg/min | 0.18 | 45.7 ng/g | 7.1 ng/g
7 | Cc1cc(OCC(=O)NCCNS(C)(=O)=O)cc(C)c1Cc1ccc(O)c(C(C)C)c1 | 2.4 nmol/mg/min | 0.06 | 26.2 ng/g | 1.6 ng/g
8 | Cc1cc(OCC(=O)NCCc2ccccc2)cc(C)c1Cc1ccc(O)c(C(C)C)c1 | 1 nmol/mg/min | 1.31 | 8.6 ng/g | 11.3 ng/g
9 | C=CCNC(=O)COc1cc(C)c(Cc2ccc(O)c(C(C)C)c2)c(C)c1 | 3.6 nmol/mg/min | 1.23 | 25.4 ng/g | 33.4 ng/g
10 | Cc1cc(OCC(=O)NCC#N)cc(C)c1Cc1ccc(O)c(C(C)C)c1 | 5 nmol/mg/min | 0.57 | 107.7 ng/g | 59.9 ng/g
11 | Cc1cc(OCC(=O)NCC(F)(F)F)cc(C)c1Cc1ccc(O)c(C(C)C)c1 | 4.8 nmol/mg/min | 0.76 | 80.2 ng/g | 59.4 ng/g
12 | Cc1cc(OCC(=O)NCC(C)O)cc(C)c1Cc1ccc(O)c(C(C)C)c1 (stereo unspecified) | 3.6 nmol/mg/min | 0.72 | 55.7 ng/g | 38.7 ng/g

Other lines, results leading:

Row | Drug metabolism [1] | Kp [2] | Drug uptake [3] | Drug uptake [4] | Structure (SMILES)
13 | 4.3 nmol/mg/min | 3.17 | 10.4 ng/g | 32.2 ng/g | Cc1cc(OCC(=O)N(C)C)cc(C)c1Cc1ccc(O)c(C(C)C)c1
14 | 3.8 nmol/mg/min | 0.58 | 199.5 ng/g | 68.2 ng/g | Cc1cc(OCC(=O)NN)cc(C)c1Cc1ccc(O)c(C(C)C)c1
15 | 3.4 nmol/mg/min | 2.74 | 21.5 ng/g | 58.2 ng/g | CCNC(=O)COc1cc(C)c(Cc2ccc(O)c(C(C)C)c2)c(C)c1
16 | 4.7 nmol/mg/min | 1.17 | 79.5 ng/g | 93.9 ng/g | Cc1cc(OCC(N)=O)cc(C)c1Cc1ccc(O)c(C(C)C)c1
17 | 4.9 nmol/mg/min | 0.03 | 127.7 ng/g | 2.8 ng/g | Cc1cc(OCC(=O)NO)cc(C)c1Cc1ccc(O)c(C(C)C)c1
18 | 5.6 nmol/mg/min | 0.07 | 6.9 ng/g | 0.8 ng/g | Cc1cc(OCC(=O)NCCN)cc(C)c1Cc1ccc(O)c(C(C)C)c1
19 | 2.6 nmol/mg/min | 1.15 | 16.9 ng/g | 20.2 ng/g | CCCNC(=O)COc1cc(C)c(Cc2ccc(O)c(C(C)C)c2)c(C)c1
